Laboratory results reported in ChEMBL document CHEMBL1126775, “A pharmacological, crystallographic, and quantum chemical study of new inotropic agents” (J Med Chem, 1993).
Where “and” joins values, the source holds several entries; their conditions need not be identical. Equal entries are not always repeated.

Assays:
[1] = Logarithm of the sum of contributions of each atom to the total lipophilicity of the molecule; type: physicochemical; conditions: octanol/water
Cavia porcellus [2] = species on record: Cavia porcellus; test: Effect on contractile force of spontaneously beating atria from reserpine treated guinea pigs at the concentration of 2 x 10 e-3 M; type: functional
Cavia porcellus [3] = species on record: Cavia porcellus; test: Effect on frequency rate of spontaneously beating atria from reserpine treated guinea pigs at the concentration of 10 e-3 M; type: functional
Cavia porcellus [4] = species on record: Cavia porcellus; test: Inotropic effect in electrically driven left atrium from reserpine-treated guinea pig at the concentration of 5 x 10 e-4 M; type: functional, Cardiac atrium
In short: (§1)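 Atria from reserpine-pretreated guinea pigs (2 mg/kg ip, 48 and 24 h), tyramine-unresponsive only. Left atrium loaded 0.5 g, paced at 1.5 Hz with 3-ms square pulses at 10–20% above threshold. Equilibrated 90 min. Agents added cumulatively, 5 min per concentration. Isometric developed tension expressed as % increase over control.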

Cavia porcellus [5] = species on record: Cavia porcellus; test: Effect on frequency rate of spontaneously beating atria from reserpine treated guinea pigs at the concentration of 5 x 10 e-4 M; type: functional
Cavia porcellus [6] = species on record: Cavia porcellus; test: Effect on frequency rate of spontaneously beating atria from reserpine treated guinea pigs at the concentration of 10 e-5 M; type: functional
Cavia porcellus [7] = species on record: Cavia porcellus; test: Inotropic effect in electrically driven left atrium from reserpine-treated guinea pig at the concentration of 2 x 10 e-3 M; type: functional, Cardiac atrium; in short: as §1
Cavia porcellus [8] = species on record: Cavia porcellus; test: Effect on frequency rate of spontaneously beating atria from reserpine treated guinea pigs at the concentration of 10 e-4 M; type: functional
Cavia porcellus [9] = species on record: Cavia porcellus; test: Effect on frequency rate of spontaneously beating atria from reserpine treated guinea pigs at the concentration of 2 x 10 e-3 M; type: functional
Cavia porcellus [10] = species on record: Cavia porcellus; test: Effect on contractile force of spontaneously beating atria from reserpine treated guinea pigs at the concentration of 5x 10 e-5 M; type: functional
Cavia porcellus [11] = species on record: Cavia porcellus; test: Inotropic effect in electrically driven left atrium from reserpine-treated guinea pig at the concentration of 5 x 10 e-5 M; type: functional, Cardiac atrium; in short: as §1
Cavia porcellus [12] = species on record: Cavia porcellus; test: Effect on contractile force of spontaneously beating atria from reserpine treated guinea pigs at the concentration of 5x 10 e-4 M; type: functional
Cavia porcellus [13] = species on record: Cavia porcellus; test: Inotropic effect in electrically driven left atrium from reserpine-treated guinea pig at the concentration of 10 e-3 M; type: functional, Cardiac atrium; in short: as §1
Cavia porcellus [14] = species on record: Cavia porcellus; test: Effect on contractile force of spontaneously beating atria from reserpine treated guinea pigs at the concentration of 10 e-4 M; type: functional
Cavia porcellus [15] = species on record: Cavia porcellus; test: Inotropic effect in electrically driven left atrium from reserpine-treated guinea pig at the concentration of 10 e-5 M; type: functional, Cardiac atrium; in short: as §1
Cavia porcellus [16] = species on record: Cavia porcellus; test: Effect on contractile force of spontaneously beating atria from reserpine treated guinea pigs at the concentration of 10 e-5 M; type: functional
Cavia porcellus [17] = species on record: Cavia porcellus; test: Inotropic effect in electrically driven left atrium from reserpine-treated guinea pig at the concentration of 10 e-4 M; type: functional, Cardiac atrium; in short: as §1
Cavia porcellus [18] = species on record: Cavia porcellus; test: Effect on contractile force of spontaneously beating atria from reserpine treated guinea pigs at the concentration of 10 e-3 M; type: functional
Cavia porcellus [19] = species on record: Cavia porcellus; test: Effect on contractile force of spontaneously beating atria from reserpine treated guinea pigs at the concentration of 5x 10 e-4 M (negative ionotropic effect); type: functional
Cavia porcellus [20] = species on record: Cavia porcellus; test: Effect on inotropic response to 3 x 10 e-6 8-phenyltheophylline in electrically driven left atrium from reserpine-treated guinea pigs; type: functional, Cardiac atrium
In short: (§2)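 Paced left atrium (1.5 Hz, 0.5 g load) from reserpine-pretreated guinea pigs. Test agent (10^-4 or 5×10^-5 M) added to perfusion 10 min before cumulative 8-phenyltheophylline (10^-6–10^-4 M). Developed tension as % increase over control. Mean ± SEM of four assays from four experiments; Student's t test against atria without the test agent.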

Cavia porcellus [21] = species on record: Cavia porcellus; test: Effect on inotropic response to 10 e-5 8-phenyltheophylline in electrically driven left atrium from reserpine-treated guinea pigs at 10 e-4 M; type: functional, Cardiac atrium; in short: as §2
Cavia porcellus [22] = species on record: Cavia porcellus; test: Effect on inotropic response to 3 x 10 e-6 8-phenyltheophylline in electrically driven left atrium from reserpine-treated guinea pigs at 10 e-4 M; type: functional, Cardiac atrium; in short: as §2
Cavia porcellus [23] = species on record: Cavia porcellus; test: Effect on frequency rate of spontaneously beating atria from reserpine treated guinea pigs at the concentration of 5 x 10 e-5 M (negative chronotropic ionotropic effect)
Cavia porcellus [24] = species on record: Cavia porcellus; test: Effect on frequency rate of spontaneously beating atria from reserpine treated guinea pigs at the concentration of 5 x 10 e-4 M (negative chronotropic ionotropic effect); type: functional
Cavia porcellus [25] = species on record: Cavia porcellus; test: Effect on inotropic response to 10 e-4 8-phenyltheophylline in electrically driven left atrium from reserpine-treated guinea pigs at 5 x 10 e-5 M; type: functional, Cardiac atrium; in short: as §2
Cavia porcellus [26] = species on record: Cavia porcellus; test: Effect on inotropic response to 3 x 10 e-6 8-phenyltheophylline in electrically driven left atrium from reserpine-treated guinea pigs at 5 x 10 e-5 M; type: functional, Cardiac atrium; in short: as §2
Cavia porcellus [27] = species on record: Cavia porcellus; test: Effect on contractile force of spontaneously beating atria from reserpine treated guinea pigs at the concentration of 5x 10 e-5 M (negative ionotropic effect); type: functional
Cavia porcellus [28] = species on record: Cavia porcellus; test: Effect on inotropic response to 10 e-6 8-phenyltheophylline in electrically driven left atrium from reserpine-treated guinea pigs at 5 x 10 e-5 M; type: functional, Cardiac atrium; in short: as §2
Cavia porcellus [29] = species on record: Cavia porcellus; test: Effect on contractile force of spontaneously beating atria from reserpine treated guinea pigs at the concentration of 10 e-3 M (negative ionotropic effect); type: functional
Cavia porcellus [30] = species on record: Cavia porcellus; test: Effect on contractile force of spontaneously beating atria from reserpine treated guinea pigs at the concentration of 10 e-5 M (negative ionotropic effect); type: functional
Cavia porcellus [31] = species on record: Cavia porcellus; test: Effect on inotropic response to 10 e-5 8-phenyltheophylline in electrically driven left atrium from reserpine-treated guinea pigs at 5 x 10 e-5 M; type: functional, Cardiac atrium; in short: as §2
Cavia porcellus [32] = species on record: Cavia porcellus; test: Effect on inotropic response to 10 e-6 8-phenyltheophylline in electrically driven left atrium from reserpine-treated guinea pigs at 10 e-4 M; type: functional, Cardiac atrium; in short: as §2
Cavia porcellus [33] = species on record: Cavia porcellus; test: Effect on inotropic response to 3 x 10 e-5 8-phenyltheophylline in electrically driven left atrium from reserpine-treated guinea pigs; type: functional, Cardiac atrium; in short: as §2
Cavia porcellus [34] = species on record: Cavia porcellus; test: Effect on inotropic response to 3 x 10 e-5 8-phenyltheophylline in electrically driven left atrium from reserpine-treated guinea pigs at 10 e-4 M; type: functional, Cardiac atrium; in short: as §2
Cavia porcellus [35] = species on record: Cavia porcellus; test: Effect on inotropic response to 10 e-4 8-phenyltheophylline in electrically driven left atrium from reserpine-treated guinea pigs; type: functional, Cardiac atrium; in short: as §2
Cavia porcellus [36] = species on record: Cavia porcellus; test: Effect on inotropic response to 10 e-6 8-phenyltheophylline in electrically driven left atrium from reserpine-treated guinea pigs; type: functional, Cardiac atrium; in short: as §2
Cavia porcellus [37] = species on record: Cavia porcellus; test: Effect on contractile force of spontaneously beating atria from reserpine treated guinea pigs at the concentration of 10 e-4 M (negative ionotropic effect); type: functional
Cavia porcellus [38] = species on record: Cavia porcellus; test: Effect on inotropic response to 10 e-4 8-phenyltheophylline in electrically driven left atrium from reserpine-treated guinea pigs at 10 e-4 M; type: functional, Cardiac atrium; in short: as §2
Cavia porcellus [39] = species on record: Cavia porcellus; test: Effect on frequency rate of spontaneously beating atria from reserpine treated guinea pigs at the concentration of 10 e-4 M (negative chronotropic ionotropic effect); type: functional
Cavia porcellus [40] = species on record: Cavia porcellus; test: Effect on frequency rate of spontaneously beating atria from reserpine treated guinea pigs at the concentration of 2 x 10 e-3 M (negative chronotropic ionotropic effect); type: functional
Cavia porcellus [41] = species on record: Cavia porcellus; test: Effect on inotropic response to 10 e-5 8-phenyltheophylline in electrically driven left atrium from reserpine-treated guinea pigs; type: functional, Cardiac atrium; in short: as §2
Cavia porcellus [42] = species on record: Cavia porcellus; test: Effect on inotropic response to 3x 10 e-5 8-phenyltheophylline in electrically driven left atrium from reserpine-treated guinea pigs at 5 x 10 e-5 M; type: functional, Cardiac atrium; in short: as §2
Cavia porcellus [43] = species on record: Cavia porcellus; test: Effect on contractile force of spontaneously beating atria from reserpine treated guinea pigs at the concentration of 2 x 10 e-3 M (negative ionotropic effect); type: functional
Cavia porcellus [44] = species on record: Cavia porcellus; test: Effect on frequency rate of spontaneously beating atria from reserpine treated guinea pigs at the concentration of 10 e-3 M (negative chronotropic ionotropic effect); type: functional
Cavia porcellus [45] = species on record: Cavia porcellus; test: Effect on contractile force of spontaneously beating atria from reserpine treated guinea pigs at the concentration of 10 e-5 M; arrhythmias; type: functional

## Cc1[nH]c(=O)c(C#N)cc1-c1ccncc1 [MILRINONE]
[1]
  logP: 2.89
Cavia porcellus [2]
  Increase: 29.31%
Cavia porcellus [3]
  Increase: 39.2%
Cavia porcellus [4]
  Increase: 44.72%
Cavia porcellus [5]
  Increase: 43.96%
Cavia porcellus [6]
  Increase: 16.41% and 28.1%
Cavia porcellus [7]
  Increase: 37.95%
Cavia porcellus [8]
  Increase: 35.26%
Cavia porcellus [9]
  Increase: 31.79%
Cavia porcellus [10]
  Increase: 31.32%
Cavia porcellus [11]
  Increase: 22.83%
Cavia porcellus [12]
  Increase: 46.52%
Cavia porcellus [13]
  Increase: 41.96%
Cavia porcellus [14]
  Increase: 38.76%
Cavia porcellus [15]
  Increase: 13.25%
Cavia porcellus [16]
  Increase: 18.25%
Cavia porcellus [17]
  Increase: 34.61%
Cavia porcellus [18]
  Increase: 33.09%

## O=C(c1ccccc1)c1ccc(O)nc1-c1ccccc1
Cavia porcellus [19]
  Increase: -38.32%
[1]
  logP: 3.82
Cavia porcellus [20]
  Increase: 7.33%
Cavia porcellus [21]
  Increase: 18.78%
Cavia porcellus [22]
  Increase: 11.38%
Cavia porcellus [23]
  Increase: -4.26% and -9.3%
Cavia porcellus [24]
  Increase: -24.37%
Cavia porcellus [25]
  Increase: 25.91%
Cavia porcellus [26]
  Increase: 8.13%
Cavia porcellus [27]
  Increase: -7.3%
Cavia porcellus [28]
  Increase: 5.7%
Cavia porcellus [29]
  Increase: -43.71%
Cavia porcellus [30]
  Increase: -2.67%
Cavia porcellus [31]
  Increase: 14.44%
Cavia porcellus [32]
  Increase: 4.56%
Cavia porcellus [33]
  Increase: 14.72%
Cavia porcellus [34]
  Increase: 20.17%
Cavia porcellus [35]
  Increase: 20.81%
Cavia porcellus [36]
  Increase: 4.27%
Cavia porcellus [37]
  Increase: -24.76%
Cavia porcellus [38]
  Increase: 27.05%
Cavia porcellus [39]
  Increase: -14.92%
Cavia porcellus [40]
  Increase: -40.57%
Cavia porcellus [41]
  Increase: 11.19%
Cavia porcellus [42]
  Increase: 17.41%
Cavia porcellus [43]
  Increase: -46.27%
Cavia porcellus [44]
  Increase: -32.89%

## O=C(O)c1cc2c(nc1O)CCCC2=O
Cavia porcellus [45]
  Increase: arrhythmias

## Nc1cc(-c2ccncc2)c[nH]c1=O [INAMRINONE]
[1]
  logP: 2.66
Cavia porcellus [2]
  Increase: 25.3%
Cavia porcellus [3]
  Increase: 30.69%
Cavia porcellus [4]
  Increase: 22.3%
Cavia porcellus [5]
  Increase: 24.11%
Cavia porcellus [6]
  Increase: 4.62% and 8.85%
Cavia porcellus [7]
  Increase: 34.6%
Cavia porcellus [8]
  Increase: 15.68%
Cavia porcellus [9]
  Increase: 26.3%
Cavia porcellus [10]
  Increase: 11.52%
Cavia porcellus [11]
  Increase: 6.49%
Cavia porcellus [12]
  Increase: 23.92%
Cavia porcellus [13]
  Increase: 27%
Cavia porcellus [14]
  Increase: 17.92%
Cavia porcellus [15]
  Increase: 4.5%
Cavia porcellus [16]
  Increase: 7.08%
Cavia porcellus [17]
  Increase: 17.52%
Cavia porcellus [18]
  Increase: 28.81%
